Laboratory results reported in ChEMBL document CHEMBL4011584, “Overcoming drug resistance by cell-penetrating peptide-mediated delivery of a doxorubicin dimer with high DNA-binding affinity” (Eur J Med Chem, 2017).
Calls of active or inactive are those of the source. The rule behind the calls is not given here.

Key:
[1] = Antiproliferative activity against human adriamycin-resistant Kelly cells after 72 hrs by CellTiter-Glo luminescent cell viability assay; assay type: functional, cell-based
Outline: (§1)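 1×10^3 cells/well, allowed to attach 24 h, then exposed 72 h to 0.05-20 µM drug. Viability by ATP luminescence (CellTiter-Glo) relative to untreated controls with medium correction. IC50 read from log-concentration survival curves, independent triplicates. Kelly-WT and doxorubicin-selected Kelly-ADR (tenfold resistant) cultured in RPMI1640 with 10 % FCS, 2 mM glutamine and pen/strep at 37°C, 5 % CO2.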

[2] = Drug uptake in nucleus of adriamycin-resistant human Kelly cells at 10 uM after 72 hrs by fluorescence confocal microscopic method; assay type: ADME
Outline: (§2)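 Live Kelly-WT or Kelly-ADR cells (1×10^4/well) exposed to 10 µM drug for 24 or 72 h at 37°C, 5 % CO2. Imaged by confocal laser scanning microscopy with a 63× water objective. Red signal is anthracycline-associated fluorescence.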

[3] = Drug uptake in nucleus of human Kelly cells at 10 uM after 72 hrs by DRAQ5-staining based fluorescence confocal microscopic method; assay type: ADME
Outline: (§3)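 Kelly-WT or Kelly-ADR cells exposed 72 h to 10 µM drug. Nuclei counterstained with 5 µM DRAQ5 for 5 min before live confocal imaging at 37°C, 5 % CO2. Nuclear localization scored by overlay (colocalization) with the DRAQ5 signal.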

[4] = Antiproliferative activity against human Kelly cells after 72 hrs by CellTiter-Glo luminescent cell viability assay; assay type: functional, cell-based; outline: as §1
[5] = Potency index, ratio of doxorubicin IC50 to compound IC50 for human adriamycin-resistant Kelly cells; assay type: functional
[6] = Drug uptake in human Kelly cells at 10 uM after 24 hrs by fluorescence confocal microscopic method; assay type: ADME, cell-based; outline: as §2
[7] = Drug uptake in human Kelly cells at 10 uM after 72 hrs by fluorescence confocal microscopic method; assay type: ADME, cell-based; outline: as §2
[8] = Drug uptake in human adriamycin-resistant Kelly cells at 10 uM after 24 hrs by fluorescence confocal microscopic method; assay type: ADME, cell-based; outline: as §2
[9] = Drug uptake in cytosol of human Kelly cells at 10 uM after 72 hrs by fluorescence confocal microscopic method; assay type: ADME; outline: as §2
[10] = Stability of the compound at pH 5 assessed as doxorubicin formation; assay type: physicochemical; details: buffer
[11] = Drug uptake in nucleus of human adriamycin-resistant Kelly cells at 10 uM after 72 hrs by DRAQ5-staining based fluorescence confocal microscopic method; assay type: ADME; outline: as §3
[12] = Drug uptake in adriamycin-resistant human Kelly cell membranes at 10 uM after 72 hrs by fluorescence confocal microscopic method; assay type: ADME; outline: as §2
[13] = test system: MCF7; assay: Antiproliferative activity against human MCF7 cells after 72 hrs by CellTiter-Glo luminescent cell viability assay; assay type: functional, cell-based; details: MCF7, 72 h
[14] = Drug uptake in human Kelly cell membrane at 10 uM after 24 hrs by fluorescence confocal microscopic method; assay type: ADME, cell-based; outline: as §2
[15] = (§4) Drug level treated with (S,S,R,S,S,S,E)-N,N'-((6S,9S,12S,15S,18S,21S,24S,27S)-30-acetamido-1-amino-6-carbamoyl-9,12,15,18,21,24,27-heptakis(3-guanidinopropyl)-1-imino-8,11,14,17,20,23,26,29,37-nonaoxo-32,33-dithia-2,7,10,13,16,19,22,25,28,36-decaazadotetracontane-38,42-diyl)bis(2-((E)-1-((2S,4S)-4-((2R,4S,5S,6S)-4-amino-5-hydroxy-6-methyltetrahydro-2H-pyran-2-yloxy)-2,5,12-trihydroxy-7-methoxy-6,11-dioxo-1,2,3,4,6,11-hexahydrotetracen-2-yl)-2-hydroxyethylideneaminooxy)acetamide)decaacetate at 1 mM in presence of glutathione at 3 hrs post dose by MALDI-TOF-mass spectroscopic analysis
Outline: (§5)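 Conjugate at 1 mM in DPBS pH 7.4 with 10 mM glutathione (tenfold excess), 37°C, shaking at 300 rpm. Disulfide reduction followed by HPLC at 480 nm over 24 h. Cleavage products identified by MALDI-TOF MS.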

[16] = as §4, with “1 min” for “3 hrs”; outline: as §5
[17] = Binding affinity to Cy5-labelled-36 base pair double stranded DNA (unknown origin) measured under infrared laser light by microscale thermophoresis
Outline: (§6)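 Microscale thermophoresis: 50 nM Cy5-labeled DNA titrated with ligand in 50 mM Tris pH 6.5, 15 mM NaCl, 10 mM MgCl2, 0.05 % Tween 20. IR laser at 10 % intensity, starting from room temperature. Fluorescence signals fitted assuming 1:1 binding to give Ka/EC50.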

[18] = Binding affinity to Cy5-labelled-12 base pair double stranded DNA (unknown origin) measured under infrared laser light by microscale thermophoresis; outline: as §6
[19] = Drug uptake in cytosol of adriamycin-resistant human Kelly cells at 10 uM after 72 hrs by fluorescence confocal microscopic method; assay type: ADME; outline: as §2
[20] = Drug uptake in nucleus of human adriamycin-resistant Kelly cells at 10 uM after 24 hrs by fluorescence confocal microscopic method; assay type: ADME; outline: as §2
[21] = Drug uptake in nucleus of human Kelly cells at 10 uM after 72 hrs by fluorescence confocal microscopic method; assay type: ADME; outline: as §2
[22] = Potency index, ratio of doxorubicin EC50 to compound EC50 for binding affinity to Cy5-labelled-36 base pair double stranded DNA (unknown origin)
[23] = Potency index, ratio of doxorubicin Ka to compound Ka for binding affinity to Cy5-labelled-36 base pair double stranded DNA (unknown origin)
[24] = as §4, with “after 24” for “at 3”, “hrs” for “hrs post dose”; outline: as §5

CC(=O)O.CC(=O)O.CC(=O)O.CC(=O)O.CC(=O)O.CC(=O)O.CC(=O)O.CC(=O)O.CC(=O)O.CC(=O)O.COc1cccc2c1C(=O)c1c(O)c3c(c(O)c1C2=O)C[C@@](O)(/C(CO)=N/OCC(=O)NCCCC[C@H](NC(=O)CO/N=C(\CO)[C@]1(O)Cc2c(O)c4c(c(O)c2[C@@H](O[C@H]2C[C@H](N)[C@H](O)[C@H](C)O2)C1)C(=O)c1c(OC)cccc1C4=O)C(=O)NCCSSC[C@H](NC(C)=O)C(=O)N[C@@H](CCCNC(=N)N)C(=O)N[C@@H](CCCNC(=N)N)C(=O)N[C@@H](CCCNC(=N)N)C(=O)N[C@@H](CCCNC(=N)N)C(=O)N[C@@H](CCCNC(=N)N)C(=O)N[C@@H](CCCNC(=N)N)C(=O)N[C@@H](CCCNC(=N)N)C(=O)N[C@@H](CCCNC(=N)N)C(N)=O)C[C@@H]3O[C@H]1C[C@H](N)[C@H](O)[C@H](C)O1
IC50 [1]: 2760 nM | Drug uptake [2]: Active | Drug uptake [3]: Active | IC50 [4]: 2470 nM | Ratio IC50 [5]: 3 | Drug uptake [6]: Active | Drug uptake [7]: Active | Drug uptake [8]: Active | Drug uptake [9]: Active | Stability [10]: Stable | Drug uptake [11]: Active | Drug uptake [12]: Active | IC50 [13]: 3660 nM | Drug uptake [14]: Active

COc1cccc2c1C(=O)c1c(O)c3c(c(O)c1C2=O)C[C@@](O)(/C(CO)=N/OCC(=O)NCCCC[C@H](NC(=O)CO/N=C(\CO)[C@]1(O)Cc2c(O)c4c(c(O)c2[C@@H](O[C@H]2C[C@H](N)[C@H](O)[C@H](C)O2)C1)C(=O)c1c(OC)cccc1C4=O)C(=O)NCCSSC[C@H](NC(=O)CC[C@@H](N)C(=O)O)C(=O)NCC(=O)O)C[C@@H]3O[C@H]1C[C@H](N)[C@H](O)[C@H](C)O1
Drug metabolism [15]: Metabolite detected

CC(=O)N[C@@H](CS)C(=O)N[C@@H](CCCNC(=N)N)C(=O)N[C@@H](CCCNC(=N)N)C(=O)N[C@@H](CCCNC(=N)N)C(=O)N[C@@H](CCCNC(=N)N)C(=O)N[C@@H](CCCNC(=N)N)C(=O)N[C@@H](CCCNC(=N)N)C(=O)N[C@@H](CCCNC(=N)N)C(=O)N[C@@H](CCCNC(=N)N)C(N)=O
IC50 [1]: ≥ 100000 nM | IC50 [4]: ≥ 100000 nM | IC50 [13]: ≥ 100000 nM

COc1cccc2c1C(=O)c1c(O)c3c(c(O)c1C2=O)C[C@@](O)(/C(CO)=N/OCC(=O)NCCCC[C@H](NC(=O)CO/N=C(\CO)[C@]1(O)Cc2c(O)c4c(c(O)c2[C@@H](O[C@H]2C[C@H](N)[C@H](O)[C@H](C)O2)C1)C(=O)c1c(OC)cccc1C4=O)C(=O)NCCS)C[C@@H]3O[C@H]1C[C@H](N)[C@H](O)[C@H](C)O1
Drug metabolism [16]: Metabolite detected

COc1cccc2c1C(=O)c1c(O)c3c(c(O)c1C2=O)C[C@@](O)(C(=O)CO)C[C@@H]3O[C@H]1C[C@H](N)[C@H](O)[C@H](C)O1 [DOXORUBICIN]
EC50 [17]: 1160 nM | Kd [17]: 1130 nM | IC50 [1]: 6570 nM | Activity [18]: inactive | Drug uptake [2]: Not Active | Drug uptake [19]: Not Active | IC50 [4]: 180 nM | Drug uptake [6]: Active | Drug uptake [7]: Active | Drug uptake [8]: Active | Drug uptake [20]: Active | Drug uptake [21]: Active

COc1cccc2c1C(=O)c1c(O)c3c(c(O)c1C2=O)C[C@@](O)(/C(CO)=N/OCC(=O)NCCCC[C@H](NC(=O)CO/N=C(\CO)[C@]1(O)Cc2c(O)c4c(c(O)c2[C@@H](O[C@H]2C[C@H](N)[C@H](O)[C@H](C)O2)C1)C(=O)c1c(OC)cccc1C4=O)C(=O)NCCSSc1ccccn1)C[C@@H]3O[C@H]1C[C@H](N)[C@H](O)[C@H](C)O1
EC50 [17]: 150 nM | Ka [17]: 7.9 ×10⁶ /M | Kd [17]: 126 nM | IC50 [1]: 7330 nM | Activity [18]: inactive | Ratio EC50 [22]: 10 | IC50 [4]: 1790 nM | Ratio [23]: 10 | IC50 [13]: 6730 nM

COc1cccc2c1C(=O)c1c(O)c3c(c(O)c1C2=O)C[C@@](O)(/C(CO)=N/OCC(=O)NCCCC[C@H](NC(=O)CO/N=C(\CO)[C@]1(O)Cc2c(O)c4c(c(O)c2[C@@H](O[C@H]2C[C@H](N)[C@H](O)[C@H](C)O2)C1)C(=O)c1c(OC)cccc1C4=O)C(=O)NCCSSCCNC(=O)[C@H](CCCCNC(=O)CO/N=C(\CO)[C@]1(O)Cc2c(O)c4c(c(O)c2[C@@H](O[C@H]2C[C@H](N)[C@H](O)[C@H](C)O2)C1)C(=O)c1c(OC)cccc1C4=O)NC(=O)CO/N=C(\CO)[C@]1(O)Cc2c(O)c4c(c(O)c2[C@@H](O[C@H]2C[C@H](N)[C@H](O)[C@H](C)O2)C1)C(=O)c1c(OC)cccc1C4=O)C[C@@H]3O[C@H]1C[C@H](N)[C@H](O)[C@H](C)O1
Drug metabolism [24]: Metabolite detected
